According to article PMC3100537 (Biochemistry, 2011):
“And” between values parts separate entries of the source, which are not always exact repeats. Equal values may be shown once.

What was measured:
[1] = Non-denaturing gradient gel electrophoresis; assay type: physicochemical; details: Native-PAGE 4–20% Tris-glycine gel; stock solutions 1 mg/ml PBS, pH 7.4; 3 μg per well
[2] = Circular dichroism spectroscopy, secondary structure; assay type: physicochemical
In short: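 Lipid-free peptide in 10 mM sodium phosphate, pH 7.4, at 25°C; 2 mg/ml stock diluted in the same buffer to 6–310 μM (18–1000 μg/ml). Four scans at 20 nm/min averaged per concentration. α-Helicity derived from molar ellipticity at 222 nm; [θ]222/[θ]208 ratio plotted against concentration. For TFE, 0.2 mg/ml peptide held ±50% TFE for 30 min at 25°C before scanning (n=3).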

physchem = details: pH 7.4, aqueous buffer
[3] = Gel-filtration chromatography; assay type: physicochemical
In short: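 Size-exclusion FPLC on Superdex 75 or Superdex Peptide columns equilibrated in PBS (10 mM phosphate, 150 mM NaCl, pH 7.4), run at 0.5 ml/min at room temperature. 0.2 ml of peptide stock (0.125 to 140 mg/ml; concentration set by A280) injected, with elution read at 280 or 215 nm. Columns calibrated with molecular weight standards. Stocks also run after 2 years' sterile storage at 4°C or 24 h at 37°C.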

[4] = Small angle X-ray scattering; assay type: physicochemical
In short: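 Concentration-scaled intensity at q = 0 converted to mass by calibration against lysozyme, xylanase and BSA. Ab initio shape from ten averaged modelling runs. Two independent peptide preparations measured.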

[5] = DMS cross-linking / SDS-PAGE of self-associated forms; assay type: physicochemical; details: 20-fold molar excess DMS, 3 h, 25 °C; SDS-PAGE 10–20% Tricine gel
In short: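 Peptide at various concentrations reacted with 20-fold molar excess dimethylsuberimidate for 3 h at 25°C, then quenched with 50 mM Tris-HCl. Mixed with SDS loading buffer, boiled 1 min, and run on 10–20% Tris-Tricine SDS-PAGE. Protein stain visualized cross-linked species, sized against 1.7–40 kDa markers.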

J774 mouse macrophages = details: lipid-free peptide; cited from earlier work

Substance | migration form on non-denaturing gel (aggregation) [1] | α-helical content, presence of 50% TFE ([2]; 0.2 mg/ml, 50% TFE) [%] | α-helical content, absence of TFE ([2]; 0.2 mg/ml, no TFE) [%] | solubility (physchem) [µg/mL] | gel-filtration profile after prolonged storage ([3]; 2 years in PBS at 4 °C under sterile conditions, data not shown) | concentration at which monomeric ATI-5261 predominated ([3]; FPLC (Superdex 75 and Peptide columns) and SDS-PAGE/DMS cross-linking) [ng/mL] | concentration at which peptide monomers were predominant ([3]; FPLC, allowing for ~10-fold dilution on the columns, PBS pH 7.4) [ng/mL] | MW of the peptide assembly by FPLC ([3]; Superdex Peptide 10/300 GL column, 1 mg peptide/ml, PBS, A215, calibrated with (Gly)6, aprotinin, ribonuclease A) [kDa] | gel-filtration profile after incubation at 37 °C ([3]; incubation at 37 °C for 24 h, data not shown) | SAXS MW relative to monomeric weight of the peptide (3230 Da) ([4]; 2–8 mg/ml PBS pH 7.4) | aggregation detected from X-ray intensity profiles ([4]; peptide at 2–8 mg/ml PBS) | concentration range of dissociation of the tetrameric assembly to monomers [5] [mg/ml] | α-helical content, extensively diluted sample ([2]; 6 μM, i.e. 18 μg/ml, 10 mM phosphate buffer pH 7.4, 25 °C) [%] | α-helical content with 50% TFE compared to controls with no TFE ([2]; 0.2 mg/ml, 10 mM phosphate pH 7.4, 30 min TFE at 25 °C, n=3) | 222/208 ellipticity ratio ([2]; 50% TFE) | α-helical content ([2]; lipid-free peptide, 10 mM phosphate buffer pH 7.4, 25 °C, 0.2 mg/ml (62 μM), from molar ellipticity at 222 nm, mean ± SD, n=4) [%] | concentration of saturation in cholesterol efflux (J774 mouse macrophages) [µg/mL]
Ac-DWFKAFYDKVAEKFKEAF-NH2 [peptide 4F, reference compound] | aggregated as high molecular weight (HMW) species | 49 | 28 | ~1000 | – | – | – | – | – | – | – | – | – | – | – | – | –
Ac-EVRSKLEEWFAAFREFAEEFLARLKS-NH2 [ATI-5261] | low molecular weight (LMW) band | – | – | – | not altered | ≤ 25000 | < 25000 | 12.8 | not altered | ~4 times and 4.1 times | Little or no aggregation | 0.5 to 0.025 | 82.6 | remained unchanged | < 1 | 74.1±6.8 | 3
